Data published in BindingDB's records for doi:10.1016/j.bmcl.2010.09.046 (Human Biomolecular Research Institute, 2010).

Assays:
Bcl-2-related protein A1 [1] = biological target: T1, Bcl-2-related protein A1 (Homo sapiens, UniProt Q16548); assay: Inhibition of N-terminal FITC BH3 peptide binding to GST-tagged Bfl1 by fluorescence polarization assay
T1 sequence (Q16548 whole entry): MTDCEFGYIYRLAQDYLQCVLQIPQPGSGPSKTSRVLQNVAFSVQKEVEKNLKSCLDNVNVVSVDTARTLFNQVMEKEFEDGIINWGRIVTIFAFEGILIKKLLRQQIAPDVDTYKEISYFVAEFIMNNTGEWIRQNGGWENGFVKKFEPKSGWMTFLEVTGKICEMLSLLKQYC
How it was run: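 Then FITC-Bid BH3 peptide (5.6 nM working solution) was added and incubated 4 h at room temperature. Ten concentrations in 10% DMSO. Fluorescence polarization read at ex 485/em 530 nm. IC50 from sigmoidal dose-response non-linear regression.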

Bcl-2-related protein A1 [2] = biological target: T1, Bcl-2-related protein A1; assay: Inhibition of N-terminal FITC BH3 peptide binding to GST-tagged Bfl1 by time resolved-FRET assay
How it was run: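 10-point 2-fold dilution series in 10% final DMSO, in duplicate wells. FITC-Bid (5.6 nM) plus Tb-antibody (2.5 nM) was then added and incubated 4 h at room temperature. TR-FRET read at ex 340 nm, signal taken as the 520/490 nm emission ratio.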

| IC50 (Bcl-2-related protein A1 [1]) [µM] | IC50 (Bcl-2-related protein A1 [2]) [µM] | Structure (SMILES) |
| --- | --- | --- |
| > 10 | > 10 | CN1CCN(c2cc(O)n(-c3ccc(Cl)c(Cl)c3)c2O)CC1 [1-(3,4-dichlorophenyl)-3-(4-methylpiperazin-1-yl)pyrrolidine-2,5-dione] |
| > 50 | > 50 | Oc1c(Cl)c(N=Cc2ccccc2)c(O)n1-c1ccc(Cl)c(Cl)c1 [MLS-0067125.0001] |
